Test results published in PMC4227764 (Nucleic Acids Research, 2014).
Like-named read-outs stand apart in the source and are kept apart here.

Assays:
[1] = target: Bacillus subtilis RNase P; format: biochemical; conditions: read-out: IC50 for inhibition of RNase P; Buffer B (pH 7.2, 10 mM MgCl2, 100 mM KCl), 50 nM Fl-pre-tRNA^Asp, 0.4 nM RNase P, 4 nM P protein, 37°C
Fl-pre-tRNA^Asp = test: FA titration: binding of compounds to Fl-pre-tRNA^Asp; design: species or system Bacillus subtilis; conditions: for change in anisotropy (ΔFA) upon binding to Fl-pre-tRNA^Asp: Figure 4A, buffer B; for Kd: read-out: Kd for Fl-pre-tRNA^Asp, 37°C
Procedure, shortened: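 RNA first heat-denatured 3 min at 95°C, then refolded at 37°C. Kd taken from the dependence of the FA signal on compound concentration. Competition run at fixed compound with varied yeast tRNAMix in buffer B.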

Escherichia coli RNase P = conditions: cited from earlier work
B. subtilis RNase P = target: T1, B. subtilis RNase P (Bacillus subtilis, UniProt P25814); test: RNase P cleavage activity in response to HTS reagents; format: biochemical
T1 sequence (P25814 1-116): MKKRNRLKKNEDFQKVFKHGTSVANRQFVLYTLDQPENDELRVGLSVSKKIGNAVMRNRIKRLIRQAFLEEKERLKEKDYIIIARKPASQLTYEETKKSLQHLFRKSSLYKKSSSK
Procedure, shortened: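 B. subtilis holoenzyme formed by adding P protein to refolded P RNA, 30 min at 37°C. Enzyme pre-incubated 30 min with 2% DMSO at 30°C. Reaction started with an equal volume of Fl-pre-tRNAAsp substrate, quenched with 80 mM CaCl2 at various times. Fluorescence polarization read at λex 485 nm / λem 520 nm.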

[2] = target: Dictyostelium discoideum RNase P; conditions: read-out: Ki (non-competitive); cited from earlier work
native yeast tRNA^Phe = conditions: cited from earlier work
[3] = Buffer B + 12 mg/ml yeast tRNA^Mix
[4] = Buffer B, 50 nM Fl-pre-tRNA^Asp

| IC50 [1] [µM] | change in anisotropy (ΔFA) upon binding to Fl-pre-tRNA^Asp (Fl-pre-tRNA^Asp) [mA] | Kd (Fl-pre-tRNA^Asp; [3]) [µM] | Kd (Fl-pre-tRNA^Asp; [4]) [µM] | Compound | IC50 (Escherichia coli RNase P) [µM] | also measured |
| --- | --- | --- | --- | --- | --- | --- |
| 52 ± 6 | ~35 | 540 ± 60 | 220 ± 20 | NC[C@H]1O[C@H](O[C@H]2[C@H](O)[C@@H](O[C@H]3O[C@H](CO)[C@@H](O)[C@H](N)[C@H]3O)[C@H](N)C[C@@H]2N)[C@H](N)[C@@H](O)[C@@H]1O [KanB, kanamycin B] | – | – |
| – | – | – | – | Spiramycin | – | effect on steady-state turnover (Escherichia coli RNase P): activate the steady-state turnover |
| – | – | – | – | nonidet P-40 [NP-40] | – | effect on RNase P activity (B. subtilis RNase P; 0.01–0.1% v/v): unaffected |
| – | – | – | – | C[S+](C)[O-] [DMSO, dimethyl sulfoxide] | – | inhibition of RNase P activity (B. subtilis RNase P; 2% DMSO): 20% |
| – | – | – | – | COc1ccc(C[C@H](N)C(=O)N[C@H]2[C@@H](O)[C@H](n3cnc4c(N(C)C)ncnc43)O[C@@H]2CO)cc1 [puromycin] | ~3000 | – |
| 23 ± 3 | ~50 | 100 ± 20 | 90 ± 5 | NC[C@@H]1O[C@H](O[C@H]2[C@@H](O)[C@H](O[C@@H]3[C@@H](O)[C@H](N)C[C@H](N)[C@H]3O[C@H]3O[C@H](CN)[C@@H](O)[C@H](O)[C@H]3N)O[C@@H]2CO)[C@H](N)[C@@H](O)[C@@H]1O [NeoB, neomycin B] | 60 | Ki [2]: 143 µM; Kd (native yeast tRNA^Phe): 90 µM |
